For 18 compounds, IC50 results are on record in ChEMBL document CHEMBL1142473, “Antitumor studies. Part 5: Synthesis, antitumor activity, and molecular docking study of 5-(monosubstituted amino)-2-deoxo-2-phenyl-5-deazaflavins” (Bioorg Med Chem, 2008).

Values after ≈ are worked out from the molar mass of the structure shown.

For assay [1], the system named is CCRF-HSB-2. The assay can be described thus: Growth inhibition of human CCRF-HSB-2 cells by MTT method. The class given is functional, cell-based. The method, boiled down: (§1)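 IC50 taken from the dose-response curve; AraC run alongside as positive control.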
Assay [2] concerns KB. The experiment in a line: Growth inhibition of human KB cells by MTT method. The class given is functional, cell-based. The gist of the method:
as §1
For orientation: Formazan colour is commonly taken as a measure of viable cells.

The term IC50 denotes the concentration needed to halve the response being measured. Take `CCCNc1c2c(=O)nc(-c3ccccc3)nc-2n(C)c2ccccc12`: the IC50 in assay [1] was above 100 µg/mL; in assay [2] it was 18 µg/mL (≈ 52.3 µM).
`CCCCCCCCNc1c2c(=O)nc(-c3ccccc3)nc-2n(C)c2ccccc12`: the IC50 in assay [1] is above 100 µg/mL; in assay [2], 32.9 µg/mL (≈ 79.4 µM).
In the case of `CCCCNc1c2c(=O)nc(-c3ccccc3)nc-2n(CC)c2ccccc12`, the figures for the IC50 in assay [1] and in assay [2] were 8.3 µg/mL (≈ 22.3 µM) and 7.6 µg/mL (≈ 20.4 µM), respectively.
The like results for `CCCCNc1c2c(=O)nc(-c3ccccc3)nc-2n(C)c2ccc(C)cc12` were, in that order, 2.1 µg/mL (≈ 5.64 µM) and 2.7 µg/mL (≈ 7.25 µM).
The like results for `CCCCNc1c2c(=O)nc(-c3ccccc3)nc-2n(CC)c2ccc(C)cc12` were, in that order, 8.9 µg/mL (≈ 23 µM) and 8.6 µg/mL (≈ 22.3 µM).
Taken in the same sequence, the figures for `Cc1ccc(Nc2c3c(=O)nc(-c4ccccc4)nc-3n(C)c3ccccc23)cc1` were 1.1 µg/mL (≈ 2.8 µM) and 1.8 µg/mL (≈ 4.59 µM).
With `Cn1c2nc(-c3ccccc3)nc(=O)c-2c(NCCc2ccccc2)c2ccccc21`, the IC50 in assay [1] was determined as 17.7 µg/mL (≈ 43.5 µM); in assay [2] it was 22 µg/mL (≈ 54.1 µM).
The like results for `CCCCCCCCNc1c2c(=O)nc(-c3ccccc3)nc-2n(CC)c2ccccc12` were, in that order, 20.4 µg/mL (≈ 47.6 µM) and 12 µg/mL (≈ 28 µM).
Taken in the same sequence, the figures for `COC(=O)c1ccccc1Nc1c2c(=O)nc(-c3ccccc3)nc-2n(C)c2ccccc12` were above 100 µg/mL and above 100 µg/mL.
In the case of `Cn1c2nc(-c3ccccc3)nc(=O)c-2c(NCc2ccccc2)c2ccccc21`, the results for the IC50 in assay [1] and in assay [2] were above 100 µg/mL and 66.9 µg/mL (≈ 170 µM), respectively.
Taken in the same sequence, the figures for `CCn1c2nc(-c3ccccc3)nc(=O)c-2c(NCCc2ccccc2)c2ccccc21` were 63.3 µg/mL (≈ 151 µM) and 53.4 µg/mL (≈ 127 µM).
For the compound `CCn1c2nc(-c3ccccc3)nc(=O)c-2c(NCc2ccccc2)c2cc(C)ccc21`, the IC50 in assay [1] came to 6.9 µg/mL (≈ 16.4 µM); in assay [2] it was 17.2 µg/mL (≈ 40.9 µM).
Taken in the same sequence, the figures for `CCn1c2nc(-c3ccccc3)nc(=O)c-2c(NCc2ccccc2)c2ccccc21` were 6.1 µg/mL (≈ 15 µM) and 4.7 µg/mL (≈ 11.6 µM).
Taken in the same sequence, the figures for `Cc1ccc(Nc2c3c(=O)nc(-c4ccccc4)nc-3n(C)c3ccccc23)cc1C` were 0.75 µg/mL (≈ 1.85 µM) and 1.6 µg/mL (≈ 3.94 µM).
As for `CCCCCCCCNc1c2c(=O)nc(-c3ccccc3)nc-2n(CC)c2ccc(C)cc12`, the IC50 in assay [1] is 5.7 µg/mL (≈ 12.9 µM); in assay [2], 2 µg/mL (≈ 4.52 µM).
The like results for `CCCCCCCCNc1c2c(=O)nc(-c3ccccc3)nc-2n(C)c2ccc(C)cc12` were, in that order, 8.6 µg/mL (≈ 20.1 µM) and 4.7 µg/mL (≈ 11 µM).
Take `Nc1ccn([C@@H]2O[C@H](CO)[C@@H](O)[C@@H]2O)c(=O)n1` [CYTARABINE]: the IC50 in assay [1] worked out at 0.017 µg/mL (≈ 0.0699 µM); in assay [2], 0.42 µg/mL (≈ 1.73 µM).
The like results for `CCCCNc1c2c(=O)nc(-c3ccccc3)nc-2n(C)c2ccccc12` were, in that order, 4.7 µg/mL (≈ 13.1 µM) and 6.6 µg/mL (≈ 18.4 µM).
